# Experimental data published in ChEMBL document CHEMBL1131142 (J Med Chem, 1998).
# Activity calls are given as the source filed them. No cut-off for these calls is given here.
# Tests used:
# [1] = target: Aldo-keto reductase family 1 member B1 (Sus scrofa, UniProt P80276); assay: In vitro inhibitory activity against aldose reductase in porcine lens.
# How it was run: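 Partially purified porcine lens AR: lens homogenate in 250 mM phosphate pH 7.4 with 2 mM mercaptoethanol, 20000g supernatant, 40-60% ammonium sulfate cut. Assay mix: 100 mM phosphate pH 6.5, 0.2 mM NADPH, 1.5 mM DL-glyceraldehyde, 0.4 M Li2SO4, 7.0 mU/mL enzyme; 37 °C; A340 decrease over 1 min. IC50 read graphically from log concentration-inhibition curve.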
# Rattus norvegicus [2] = assay: Tested in vivo for inhibition of sorbital accumulation in the sciatic nerve of streptozotocin- induced diabetic rat; % Inhibition at 100 mg/kg; type: functional
# Rattus norvegicus [3] = assay: Compound tested in vivo for inhibition of sorbital accumulation in the sciatic nerve of streptozotocin- induced diabetic rat at 100 mg/kg; type: functional
# Rattus norvegicus [4] = assay: Tested in vivo for inhibition of sorbital accumulation in the sciatic nerve of streptozotocin- induced diabetic rat; % Inhibition at 30 mg/kg; type: functional
# Rattus norvegicus [5] = organism: Rattus norvegicus; assay: Dose required for inhibition of sorbital accumulation in the sciatic nerve of streptozotocin- induced diabetic rat.; type: functional
# How it was run: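 Oral dosing of streptozotocin-diabetic rats once daily for 5 days; sciatic nerve taken 4 h after final dose. Nerve sorbitol assayed fluorometrically via sorbitol dehydrogenase-generated NADH (ex 365/em 430 nm).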
# Rattus norvegicus [6] = assay: Tested in vivo for inhibition of sorbital accumulation in the sciatic nerve of streptozotocin- induced diabetic rat;NS=No significant inhibition at 100 mg/kg; type: functional, organism-based; parameters: dose 100 mg/kg
# Rattus norvegicus [7] = assay: Compound tested in vivo for inhibition of sorbital accumulation in the sciatic nerve of streptozotocin- induced diabetic rat; No significant inhibition at 100 mg/kg; type: functional, organism-based; parameters: dose 100 mg/kg
# Rattus norvegicus [8] = assay: Compound tested in vivo for inhibition of sorbital accumulation in the sciatic nerve of streptozotocin- induced diabetic rat; No significant inhibition at 1 mg/kg; type: functional, organism-based; parameters: dose 1 mg/kg
# Rattus norvegicus [9] = assay: Compound tested in vivo for inhibition of sorbital accumulation in the sciatic nerve of streptozotocin- induced diabetic rat; % Inhibition at 1 mg/Kg; type: functional
# Rattus norvegicus [10] = assay: Compound tested for inhibition of sorbital accumulation in the sciatic nerve of streptozotocin- induced diabetic rat; % Inhibition at 1 mg/kg; type: functional
# Rattus norvegicus [11] = assay: Compound tested in vivo for inhibition of sorbital accumulation in the sciatic nerve of streptozotocin- induced diabetic rat; No significant inhibition at 30 mg/kg; type: functional, organism-based; parameters: dose 30 mg/kg
structure (smiles),measurement,setting,value
CC(C)N1C(=O)c2cccn2C(CC(=O)O)C1=O (configuration not stated),IC50,[1],> 10000 nM
same,inhibition in vivo at 100 mg/kg,Rattus norvegicus [2],12.9%
O=C(O)CCC1C(=O)N(Cc2ccc(Cl)c(Cl)c2)C(=O)c2cccn21 (configuration not stated),IC50,[1],132 nM
same,inhibition in vivo at 100 mg/kg,Rattus norvegicus [3],17.2%
O=C1CC2(C(=O)N1)C(=O)N(Cc1ccc(C(F)(F)F)cc1)C(=O)c1cccn12 (configuration not stated),inhibition in vivo at 30 mg/kg,Rattus norvegicus [4],88.4%
COc1ccc(CN2C(=O)c3cccn3C3(CC(=O)NC3=O)C2=O)cc1 (configuration not stated),inhibition in vivo at 30 mg/kg,Rattus norvegicus [4],46.7%
O=C1CC2(C(=O)N1)C(=O)NC(=O)c1cccn12 (configuration not stated),inhibition in vivo at 30 mg/kg,Rattus norvegicus [4],33.2%
same,IC50,[1],630 nM
O=C1C[C@@]2(C(=O)N1)C(=O)N(Cc1ccc(Br)cc1F)C(=O)c1cccn12,IC50,[1],15 nM
same,ED50,Rattus norvegicus [5],0.18 mg/kg/day
O=C(O)CCC1C(=O)NC(=O)c2cccn21 (configuration not stated),inhibition,Rattus norvegicus [6],inactive
same,IC50,[1],> 10000 nM
O=C1CC2(C(=O)N1)C(=O)N(Cc1ccc([N+](=O)[O-])cc1)C(=O)c1cccn12 (configuration not stated),inhibition in vivo at 30 mg/kg,Rattus norvegicus [4],102%
same,ED50,Rattus norvegicus [5],10.8 mg/kg/day
O=C1CC2(C(=O)N1)C(=O)N(Cc1ccc(Br)cc1)C(=O)c1cccn12 (configuration not stated),inhibition in vivo at 30 mg/kg,Rattus norvegicus [4],108%
same,ED50,Rattus norvegicus [5],0.48 mg/kg/day
O=C1CC2(C(=O)N1)C(=O)N(Cc1ccccc1F)C(=O)c1cccn12 (configuration not stated),inhibition in vivo at 30 mg/kg,Rattus norvegicus [4],98%
same,ED50,Rattus norvegicus [5],1.3 mg/kg/day
O=C1CC2(C(=O)N1)C(=O)N(Cc1ccc(Cl)c(Cl)c1)C(=O)c1cccn12 (configuration not stated),inhibition in vivo at 30 mg/kg,Rattus norvegicus [4],112%
same,ED50,Rattus norvegicus [5],0.6 mg/kg/day
O=C1CC2(C(=O)N1)C(=O)N(Cc1ccc(F)cc1)C(=O)c1cccn12 (configuration not stated),inhibition in vivo at 30 mg/kg,Rattus norvegicus [4],58.8%
O=C(O)CC1C(=O)N(Cc2ccc(Cl)c(Cl)c2)C(=O)c2cccn21 (configuration not stated),inhibition,Rattus norvegicus [7],inactive
same,IC50,[1],131 nM
O=C(O)CCC1C(=O)N(Cc2ccc(Br)cc2F)C(=O)c2cccn21 (configuration not stated),inhibition,Rattus norvegicus [6],inactive
same,IC50,[1],803 nM
O=C1CC2(C(=O)N1)C(=O)N(Cc1ccc(F)cc1F)C(=O)c1cccn12 (configuration not stated),inhibition in vivo at 30 mg/kg,Rattus norvegicus [4],98%
same,ED50,Rattus norvegicus [5],5.4 mg/kg/day
O=C1CC2(C(=O)N1)C(=O)N(Cc1ccc(Br)cc1F)C(=O)c1ccc(Br)n12 (configuration not stated),inhibition,Rattus norvegicus [8],inactive
O=C1CC2(C(=O)N1)C(=O)N(Cc1ccc(Br)cc1F)C(=O)c1cc(Br)c(Br)n12 (configuration not stated),IC50,[1],52 nM
same,inhibition,Rattus norvegicus [8],inactive
O=C1CC2(C(=O)N1)C(=O)N(Cc1cccc(Cl)c1)C(=O)c1cccn12 (configuration not stated),inhibition in vivo at 30 mg/kg,Rattus norvegicus [4],99.4%
same,IC50,[1],35 nM
same,ED50,Rattus norvegicus [5],3.8 mg/kg/day
CN1C(=O)c2cccn2C(CC(=O)O)C1=O (configuration not stated),IC50,[1],> 10000 nM
same,inhibition in vivo at 100 mg/kg,Rattus norvegicus [2],12.8%
O=C(O)CC1C(=O)NC(=O)c2cccn21 (configuration not stated),IC50,[1],> 10000 nM
same,inhibition in vivo at 100 mg/kg,Rattus norvegicus [2],12.5%
CN1CC(=O)n2cccc2C1=O,IC50,[1],7500 nM
same,inhibition in vivo at 100 mg/kg,Rattus norvegicus [2],55.7%
O=C(O)Cc1nn(Cc2ccc(Br)cc2F)c(=O)c2ccccc12 [PONALRESTAT],IC50,[1],21 nM
same,ED50,Rattus norvegicus [5],11 mg/kg/day
O=C1CC2(C(=O)N1)C(=O)N(Cc1ccccc1)C(=O)c1cccn12 (configuration not stated),inhibition in vivo at 30 mg/kg,Rattus norvegicus [4],69.1%
O=C1CC2(C(=O)N1)C(=O)N(Cc1ccccc1Cl)C(=O)c1cccn12 (configuration not stated),inhibition in vivo at 30 mg/kg,Rattus norvegicus [4],97%
same,IC50,[1],37 nM
same,ED50,Rattus norvegicus [5],5.8 mg/kg/day
CN1C(=O)c2cccn2C(CCC(=O)O)C1=O (configuration not stated),inhibition,Rattus norvegicus [6],inactive
same,IC50,[1],> 10000 nM
CN1C(=O)c2cccn2C2(CC(=O)NC2=O)C1=O (configuration not stated),inhibition in vivo at 30 mg/kg,Rattus norvegicus [4],51.2%
same,IC50,[1],280 nM
O=C1CC2(C(=O)N1)C(=O)N(Cc1ccc(Br)cc1F)C(=O)c1ccc(Cl)n12 (configuration not stated),inhibition in vivo at 1 mg/kg,Rattus norvegicus [9],20.2%
O=C1CC2(C(=O)N1)C(=O)N(Cc1ccc(Br)cc1F)C(=O)c1cc(Cl)cn12 (configuration not stated),inhibition in vivo at 1 mg/kg,Rattus norvegicus [9],23%
O=C(O)CC1C(=O)N(Cc2ccc(Br)cc2F)C(=O)c2cccn21 (configuration not stated),inhibition,Rattus norvegicus [6],inactive
same,IC50,[1],165 nM
O=C1CC2(C(=O)N1)C(=O)N(Cc1ccc(Cl)cc1F)C(=O)c1cccn12 (configuration not stated),inhibition in vivo at 30 mg/kg,Rattus norvegicus [4],110%
same,ED50,Rattus norvegicus [5],0.74 mg/kg/day
O=C1CC2(C(=O)N1)C(=O)N(Cc1ccc(Br)cc1F)C(=O)c1cccn12 (configuration not stated),inhibition in vivo at 30 mg/kg,Rattus norvegicus [4],115%
same,IC50,[1],45 nM
same,inhibition in vivo at 1 mg/kg,Rattus norvegicus [10],105%
same,ED50,Rattus norvegicus [5],0.3 mg/kg/day
O=C1CC2(C(=O)N1)C(=O)N(Cc1ccccc1Br)C(=O)c1cccn12 (configuration not stated),inhibition in vivo at 30 mg/kg,Rattus norvegicus [4],82.6%
O=C1CC2(C(=O)N1)C(=O)N(Cc1ccc(Cl)cc1)C(=O)c1cccn12 (configuration not stated),inhibition in vivo at 30 mg/kg,Rattus norvegicus [4],105%
same,IC50,[1],38 nM
same,ED50,Rattus norvegicus [5],1.5 mg/kg/day
Nc1ccc(CN2C(=O)c3cccn3C3(CC(=O)NC3=O)C2=O)cc1 (configuration not stated),inhibition in vivo at 30 mg/kg,Rattus norvegicus [4],33.4%
same,IC50,[1],140 nM
O=C1CC2(C(=O)N1)C(=O)N(Cc1ccc(Br)cc1F)C(=O)c1cc(Br)cn12 (configuration not stated),inhibition in vivo at 1 mg/kg,Rattus norvegicus [9],28.8%
COc1ccc(CN2C(=O)c3cccn3C3(CC(=O)NC3=O)C2=O)c(OC)c1 (configuration not stated),inhibition,Rattus norvegicus [11],inactive
same,IC50,[1],350 nM
CC(=O)c1cc2n(c1)C1(CC(=O)NC1=O)C(=O)N(Cc1ccc(Br)cc1F)C2=O (configuration not stated),IC50,[1],210 nM
same,inhibition in vivo at 1 mg/kg,Rattus norvegicus [9],26.6%
O=C1CC2(C(=O)N1)C(=O)N(c1ccccc1)C(=O)c1cccn12 (configuration not stated),inhibition in vivo at 30 mg/kg,Rattus norvegicus [4],27.2%
same,IC50,[1],200 nM
O=C1CC2(C(=O)N1)C(=O)N(CCc1ccccc1)C(=O)c1cccn12 (configuration not stated),inhibition in vivo at 30 mg/kg,Rattus norvegicus [4],15.3%
same,IC50,[1],270 nM
Cc1ccc(CN2C(=O)c3cccn3C3(CC(=O)NC3=O)C2=O)cc1 (configuration not stated),inhibition in vivo at 30 mg/kg,Rattus norvegicus [4],65.8%
O=C1CC2(C(=O)N1)C(=O)N(Cc1cccc(Br)c1)C(=O)c1cccn12 (configuration not stated),inhibition in vivo at 30 mg/kg,Rattus norvegicus [4],102%
COc1ccc2c(C(=S)N(C)CC(=O)O)cccc2c1C(F)(F)F [TOLRESTAT],IC50,[1],15 nM
same,ED50,Rattus norvegicus [5],26.7 mg/kg/day
CN(CC(=O)O)C(=O)c1ccc[nH]1,IC50,[1],5000 nM
same,inhibition in vivo at 100 mg/kg,Rattus norvegicus [2],23.7%
COC(=O)CN(C)C(=O)c1ccc[nH]1,IC50,[1],> 10000 nM
same,inhibition in vivo at 100 mg/kg,Rattus norvegicus [2],38%
CC(C)N1C(=O)c2cccn2C(CCC(=O)O)C1=O (configuration not stated),inhibition,Rattus norvegicus [6],inactive
same,IC50,[1],> 10000 nM
COc1ccc(CN2C(=O)c3cccn3C3(CC(=O)NC3=O)C2=O)cc1OC (configuration not stated),inhibition,Rattus norvegicus [11],inactive
O=C1C[C@]2(C(=O)N1)C(=O)N(Cc1ccc(Br)cc1F)C(=O)c1cccn12,IC50,[1],190 nM
same,ED50,Rattus norvegicus [5],> 100 mg/kg/day
